# Compound activity from PubChem.
# EBNA-1 inh = blocks EBNA-1 binding to DNA | EBNA-1 DNA binding, fluorescence polarization | inhibition, % at 14.8 µM | actives 0.34% (n = 300,000); in the data active = inhibition above about 28%
# HCV core dimer = blocks dimerization of HCV core protein | TR-FRET GST/Flag-core106 dimerization, 1536-well | inhibition, % at 5 µM | actives 0.33% (n = 300,000);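 active = inhibition above the mean of all tested compounds plus 3 SD, set per screening campaign, cut at about 45% in these data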
#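 System: GST-tagged and Flag-tagged HCV core protein residues 1-106 / Input: core106 proteins, GST 13.5 nM and Flag 17 nM / Buffer or medium: KF-containing HEPES buffer, pH 7.45, DTT, CHAPS, BSA / Probe or stimulus: Eu-anti-GST and XL665-anti-Flag labelled anti-tag antibodies / Schedule: 4 h, 22.5 °C incubation / Technique: TR-FRET 671 and 617 nm emission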
# NS3 helicase inh = HCV NS3 helicase inhibition | NS3 helicase DNA unwinding, Cy5 molecular beacon fluorescence | inhibition, % at 10.9 µM | actives 0.56% (n = 290,000);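 active = inhibition above the mean of all tested compounds plus 3 SD, set per campaign, cut at about 35% in these data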;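 also: 0% = DMSO wells and 100% = thioflavine S control wells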
#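 Measured by: Cy5 fluorescence, 0 and 60 min reads / Assay system: NS3 helicase fragment of HCV / Control set: low DMSO, high thioflavine S at 110 µM / Times: 1 h reaction at 25 °C, ATP-initiated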
# ALR H2O2 inh = blocks human ALR sulfhydryl oxidase activity. inhibition, % (test concentration not listed). actives 3.8% (n = 290,000). AID 485317. purified ALR, DTT oxidation, H2O2 HRP-luminol luminescence;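 active = mean replicate inhibition above about 79%, with every replicate also reaching it, limit read from the data; inconclusive = only one of the two criteria met; inactive = mean below limit and not every replicate reaching it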
# Target sequence (P55789 whole entry, looked up): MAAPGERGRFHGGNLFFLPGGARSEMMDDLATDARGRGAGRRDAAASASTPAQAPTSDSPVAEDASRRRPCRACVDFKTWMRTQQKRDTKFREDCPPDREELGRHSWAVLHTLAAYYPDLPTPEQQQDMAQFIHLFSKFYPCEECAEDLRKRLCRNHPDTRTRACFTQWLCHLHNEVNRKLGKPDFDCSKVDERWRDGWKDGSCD
# M18AAP inhibitor = blocks P. falciparum M18 aspartyl aminopeptidase | inhibition, % at 7.35 µM | actives 1.2% (n = 290,000) | recombinant PfM18AAP, H-Glu-NHMec fluorogenic cleavage;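 active = inhibition above the campaign mean inhibition over all tested compounds plus 3 SD, cut at about 28% in these data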;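 also: 0% = plate median of test compound wells and 100% = 2 mM ZnCl2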
# ZTA DNA inh = ZTA (EBV) inhibition in EBNA-1 counter-screen; inhibition, % at 11 µM; AID 2234; actives 0.15% (n = 320,000); ZTA-DNA binding, fluorescence polarization; in the data active = inhibition above about 33%
# Target sequence (P03206 whole entry, looked up): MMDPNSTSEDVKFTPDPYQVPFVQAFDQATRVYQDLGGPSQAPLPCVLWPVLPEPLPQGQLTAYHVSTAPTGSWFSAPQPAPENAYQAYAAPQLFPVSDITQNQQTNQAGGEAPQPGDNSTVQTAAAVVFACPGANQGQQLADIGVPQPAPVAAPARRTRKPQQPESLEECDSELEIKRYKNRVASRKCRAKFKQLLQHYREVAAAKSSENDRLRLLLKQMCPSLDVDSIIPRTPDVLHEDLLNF
# NS3 hel confirm = HCV NS3 helicase inhibition, confirmation assay; actives 31% (n = 1,600); AID 1943; inhibition, % at 10.9 µM; shares compounds with NS3 helicase inh; NS3 helicase DNA unwinding, Cy5 molecular beacon fluorescence;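 active = inhibition above the mean of all tested compounds plus 3 SD, cutoff set per campaign, cut at about 36% in these data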
# DNA FID counter = displaces DNA intercalator in HCV helicase counter-screen; shares compounds with NS3 helicase inh; DNA fluorescent intercalator displacement, fluorescence; inhibition, % at 7.9 µM; actives 4% (n = 1,600); in the data active = inhibition above about 37%;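 also: 0% = vehicle and 100% = reference compound; higher means more displacement of ethidium bromide from the DNA hairpin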
# Starred values were filed as active, the others as inactive; ? = inconclusive; · = no result given. An excerpt weighted towards active compounds, which were near 5.2% of everything screened.
SMILES,EBNA-1 inh,HCV core dimer,NS3 helicase inh,ALR H2O2 inh,M18AAP inhibitor,ZTA DNA inh,NS3 hel confirm,DNA FID counter
Cc1nc(Nc2ccc(S(N)(=O)=O)cc2)oc1C,3,0,81*,-2,10,2,-13,1
COc1cc(/C=C2/SC(=S)N(CC(=O)Nc3nc4ccccc4s3)C2=O)cc(OC)c1OC,0,24,9,-5,20,14,·,·
CC(=O)Nc1ccc(NC(=S)NC(=O)C2CCCC2)cc1,2,-11,7,-5,-1,3,·,·
Cn1c(=O)c2ccccc2n(CC(=O)N2CCCc3ccccc32)c1=O,-8,-13,37*,·,2,-10,-6,-14
COc1ccc(/C(C)=N/NC(=S)NCCc2ccccc2)c(O)c1,-5,7,42*,·,7,-2,9,-5
Cc1ccc(-c2nc(CNC(=O)c3ccco3)cs2)cc1,2,23,41*,-1,19,0,-18,-10
Cc1cc(-c2ccccc2)nc(N/N=C/c2ccc(O)cc2O)n1,-14,-2,4,66,21,-7,·,·
Cc1cc(C2C(C#N)=C(N)OC3=C2C(=O)CCC3)c(C)s1 (centres undefined),11,-3,2,-6,6,-2,·,·
Cc1ccc(-c2cc(C(=O)Nc3cc(C)on3)c3ccccc3n2)cc1,-15,-5,15,·,-6,-5,·,·
NC(=S)N/N=C/c1c(O)ccc2ccccc12,2,-11,57*,-31,27,9,7,-1
O=C(c1cc(-c2ccc3c(c2)OCO3)on1)N1CCN(c2ccccc2)CC1,-2,0,1,-15,-6,-23,·,·
CC(C)C(=O)Nc1ccc(NC(=O)c2ccc(COc3ccccc3)cc2)cc1,-3,8,-6,·,-19,21,·,·
Cc1ccc(OCc2nc(-c3cccs3)no2)c([N+](=O)[O-])c1,-5,-1,-10,·,-14,5,·,·
Cc1nc2ccccn2c1C(=O)N/N=C/c1ccc2c(c1)OCO2,-6,-5,40*,-3,15,5,-11,3
Nn1c(Cc2cccc3ccccc23)nnc1SCc1c(Cl)cccc1Cl,3,6,61*,-13,4,4,-9,-27
O=C(CSc1nc2ccccc2o1)N/N=C/c1ccccc1,-4,-5,3,-3,15,0,·,·
COc1cccc(CNc2nc3ccccc3n2C(C)C)c1O,·,·,8,·,8,·,·,·
COc1cc(NC(=O)COC(=O)CC(NC(C)=O)c2ccccc2)cc(OC)c1 (centres undefined),3,2,-3,-3,0,-11,·,·
Cc1ccc(S(=O)(=O)NC(=O)c2cc(C)n(-c3ccc(N(C)C)cc3)c2C)cc1,-2,8,42*,95*,25,0,-3,-24
CC1=NN(c2ccccc2)C(=O)/C1=C/C=C/C=C/N(C)C,-17,-31,39*,96*,14,-10,-16,12
Cc1ccc(/C=C/C(=O)NN2CCN(C)CC2)cc1,-10,-9,-1,25,0,-4,·,·
CCc1ccc(C(=O)C(C)OC(=O)C2COc3ccccc3O2)cc1 (centres undefined),4,2,45*,-4,-2,-1,5,-18
CC[C@@H](C)[C@H](NC(=O)Cc1c(C)c2cc3c(C)c(C)oc3c(C)c2oc1=O)C(=O)O,6,5,49*,5,5,6,75*,9
CN(C(=O)C1CCN(S(=O)(=O)c2ccccc2)CC1)c1c(N)n(Cc2ccccc2)c(=O)[nH]c1=O,-12,-3,·,-9,·,-22,·,·
CCc1ccc(S(=O)(=O)/N=C2\C=C(NS(=O)(=O)c3ccccc3)C(=O)c3ccccc32)cc1,·,·,-7,·,3,·,·,·
O=C(O)c1ccccc1N1C(=O)C2C3c4ccccc4C(Br)(c4ccccc43)C2C1=O (centres undefined),-2,2,40*,13,-5,-1,42*,-21
